Values joined by “and” are separate entries in the source; they are usually repeats but may differ in a detail not shown here. Equal entries are not always repeated.
Test system: Fibroblast
Assay: Multiplex assay against human fibroblast
Format: toxicity, cell-based
How it was run: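 Phenotypes for tubulin, mitochondrial mass and membrane permeability are expressed as per cents of healthy-nucleus cells. Cells were stained live at seeding with Hoechst33342, BioTracker Green Microtubule Cytoskeleton Dye, MitoTracker Red and Annexin V Alexa Fluor 680, then imaged after compound addition on a CQ1 microscope at 37°C and 5% CO2. Machine-learning gating in CellPathfinder separated Hoechst high-intensity objects from normal cells, divided normal cells by nuclear state (healthy, pyknosed, fragmented) and divided pyknosed cells into mitotic or apoptotic.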

[1] = 12 h, 1 µM, compound concentration 1 uM, replicate 1
[2] = 12 h, 1 µM, compound concentration 1 uM, replicate 2
[3] = 12 h, 10 µM, compound concentration 10 uM, replicate 1
[4] = 12 h, 10 µM, compound concentration 10 uM, replicate 2
[5] = 24 h, 1 µM, compound concentration 1 uM, replicate 1
[6] = 24 h, 1 µM, compound concentration 1 uM, replicate 2
[7] = 24 h, 10 µM, compound concentration 10 uM, replicate 1
[8] = 24 h, 10 µM, compound concentration 10 uM, replicate 2
[9] = 48 h, 1 µM, compound concentration 1 uM, replicate 1
[10] = 48 h, 1 µM, compound concentration 1 uM, replicate 2
[11] = 48 h, 10 µM, compound concentration 10 uM, replicate 1
[12] = 48 h, 10 µM, compound concentration 10 uM, replicate 2

Cl.N#Cc1ccc2[nH]cc(CCCCN3CCN(c4ccc5oc(C(N)=O)cc5c4)CC3)c2c1 [VILAZODONE HYDROCHLORIDE]
Population Apoptotic (%) [1]: 75%
Population Fragmented Nuclei (%) [1]: 38%
Population Healthy Nuclei (%) [1]: 22%
Population Hoechst High Intensity Objects (%) [1]: 19%
Population Membrane Permeable-Phenotype (%) [1]: 28%
Population Mitochondria Different-Phenotype (%) [1]: 9%
Population Mitotic Cells (%) [1]: 25%
Population Normal (%) [1]: 80%
Population Pyknosed Nuclei (%) [1]: 38%
Population Tubulin-Different-Phenotype (%) [1]: 47%
Total Cell Count [1]: 116
Population Apoptotic (%) [2]: 27%
Population Fragmented Nuclei (%) [2]: 14%
Population Healthy Nuclei (%) [2]: 70%
Population Hoechst High Intensity Objects (%) [2]: 2%
Population Membrane Permeable-Phenotype (%) [2]: 6%
Population Mitochondria Different-Phenotype (%) [2]: 30%
Population Mitotic Cells (%) [2]: 72%
Population Normal (%) [2]: 97%
Population Pyknosed Nuclei (%) [2]: 15%
Population Tubulin-Different-Phenotype (%) [2]: 18%
Total Cell Count [2]: 50
Population Apoptotic (%) [3]: 69%
Population Fragmented Nuclei (%) [3]: 19%
Population Healthy Nuclei (%) [3]: 18%
Population Hoechst High Intensity Objects (%) [3]: 35%
Population Membrane Permeable-Phenotype (%) [3]: 17%
Population Mitochondria Different-Phenotype (%) [3]: 21%
Population Mitotic Cells (%) [3]: 30%
Population Normal (%) [3]: 64%
Population Pyknosed Nuclei (%) [3]: 62%
Population Tubulin-Different-Phenotype (%) [3]: 52%
Total Cell Count [3]: 197
Population Apoptotic (%) [4]: 67%
Population Fragmented Nuclei (%) [4]: 20%
Population Healthy Nuclei (%) [4]: 14%
Population Hoechst High Intensity Objects (%) [4]: 10%
Population Membrane Permeable-Phenotype (%) [4]: 38%
Population Mitochondria Different-Phenotype (%) [4]: 46%
Population Mitotic Cells (%) [4]: 32%
Population Normal (%) [4]: 89%
Population Pyknosed Nuclei (%) [4]: 64%
Population Tubulin-Different-Phenotype (%) [4]: 92%
Total Cell Count [4]: 72
Population Apoptotic (%) [5]: 63%
Population Fragmented Nuclei (%) [5]: 32%
Population Healthy Nuclei (%) [5]: 42%
Population Hoechst High Intensity Objects (%) [5]: 25%
Population Membrane Permeable-Phenotype (%) [5]: 21%
Population Mitochondria Different-Phenotype (%) [5]: 8%
Population Mitotic Cells (%) [5]: 36%
Population Normal (%) [5]: 74%
Population Pyknosed Nuclei (%) [5]: 25%
Population Tubulin-Different-Phenotype (%) [5]: 51%
Total Cell Count [5]: 118
Population Apoptotic (%) [6]: 60%
Population Fragmented Nuclei (%) [6]: 15%
Population Healthy Nuclei (%) [6]: 78%
Population Hoechst High Intensity Objects (%) [6]: 1%
Population Membrane Permeable-Phenotype (%) [6]: 3%
Population Mitochondria Different-Phenotype (%) [6]: 19%
Population Mitotic Cells (%) [6]: 40%
Population Normal (%) [6]: 98%
Population Pyknosed Nuclei (%) [6]: 6%
Population Tubulin-Different-Phenotype (%) [6]: 18%
Total Cell Count [6]: 54
Population Apoptotic (%) [7]: 66%
Population Fragmented Nuclei (%) [7]: 22%
Population Healthy Nuclei (%) [7]: 23%
Population Hoechst High Intensity Objects (%) [7]: 35%
Population Membrane Permeable-Phenotype (%) [7]: 50%
Population Mitochondria Different-Phenotype (%) [7]: 20%
Population Mitotic Cells (%) [7]: 33%
Population Normal (%) [7]: 64%
Population Pyknosed Nuclei (%) [7]: 53%
Population Tubulin-Different-Phenotype (%) [7]: 50%
Total Cell Count [7]: 197
Population Apoptotic (%) [8]: 75%
Population Fragmented Nuclei (%) [8]: 31%
Population Healthy Nuclei (%) [8]: 9%
Population Hoechst High Intensity Objects (%) [8]: 18%
Population Membrane Permeable-Phenotype (%) [8]: 30%
Population Mitochondria Different-Phenotype (%) [8]: 90%
Population Mitotic Cells (%) [8]: 24%
Population Normal (%) [8]: 81%
Population Pyknosed Nuclei (%) [8]: 59%
Population Tubulin-Different-Phenotype (%) [8]: 90%
Total Cell Count [8]: 79
Population Apoptotic (%) [9]: 60%
Population Fragmented Nuclei (%) [9]: 35%
Population Healthy Nuclei (%) [9]: 53%
Population Hoechst High Intensity Objects (%) [9]: 30%
Population Mitochondria Different-Phenotype (%) [9]: 0%
Population Mitotic Cells (%) [9]: 40%
Population Normal (%) [9]: 69%
Population Pyknosed Nuclei (%) [9]: 10%
Population Tubulin-Different-Phenotype (%) [9]: 43%
Total Cell Count [9]: 136
Population Apoptotic (%) [10]: 33%
Population Fragmented Nuclei (%) [10]: 39%
Population Healthy Nuclei (%) [10]: 57%
Population Hoechst High Intensity Objects (%) [10]: 13%
Population Membrane Permeable-Phenotype (%) [10]: 7%
Population Mitochondria Different-Phenotype (%) [10]: 1%
Population Mitotic Cells (%) [10]: 66%
Population Normal (%) [10]: 86%
Population Pyknosed Nuclei (%) [10]: 2%
Population Tubulin-Different-Phenotype (%) [10]: 64%
Total Cell Count [10]: 153
Population Apoptotic (%) [11]: 50%
Population Fragmented Nuclei (%) [11]: 22%
Population Healthy Nuclei (%) [11]: 23%
Population Hoechst High Intensity Objects (%) [11]: 38%
Population Membrane Permeable-Phenotype (%) [11]: 51%
Population Mitochondria Different-Phenotype (%) [11]: 21%
Population Mitotic Cells (%) [11]: 50%
Population Normal (%) [11]: 61%
Population Pyknosed Nuclei (%) [11]: 53%
Population Tubulin-Different-Phenotype (%) [11]: 51%
Total Cell Count [11]: 230
Population Apoptotic (%) [12]: 34%
Population Fragmented Nuclei (%) [12]: 15%
Population Healthy Nuclei (%) [12]: 34%
Population Hoechst High Intensity Objects (%) [12]: 44%
Population Membrane Permeable-Phenotype (%) [12]: 31%
Population Mitochondria Different-Phenotype (%) [12]: 40%
Population Mitotic Cells (%) [12]: 65%
Population Normal (%) [12]: 55%
Population Pyknosed Nuclei (%) [12]: 50%
Population Tubulin-Different-Phenotype (%) [12]: 72%
Total Cell Count [12]: 247

Cc1sc2c(c1C)C(c1ccc(Cl)cc1)=N[C@@H](CC(=O)OC(C)(C)C)c1nnc(C)n1-2
Population Apoptotic (%) [3]: 71% and 88%
Population Fragmented Nuclei (%) [3]: 38% and 43%
Population Healthy Nuclei (%) [3]: 48% and 40%
Population Hoechst High Intensity Objects (%) [3]: 13% and 14%
Population Membrane Permeable-Phenotype (%) [3]: 7% and 4%
Population Mitochondria Different-Phenotype (%) [3]: 0%
Population Mitotic Cells (%) [3]: 28% and 12%
Population Normal (%) [3]: 86% and 85%
Population Pyknosed Nuclei (%) [3]: 13% and 16%
Population Tubulin-Different-Phenotype (%) [3]: 4% and 0%
Total Cell Count [3]: 368 and 183
Population Apoptotic (%) [4]: 66%
Population Fragmented Nuclei (%) [4]: 55% and 63%
Population Healthy Nuclei (%) [4]: 39% and 31%
Population Hoechst High Intensity Objects (%) [4]: 24% and 25%
Population Membrane Permeable-Phenotype (%) [4]: 10% and 0%
Population Mitotic Cells (%) [4]: 33%
Population Normal (%) [4]: 75%
Population Pyknosed Nuclei (%) [4]: 6% and 4%
Total Cell Count [4]: 132 and 92
Population Apoptotic (%) [7]: 73%
Population Fragmented Nuclei (%) [7]: 36% and 29%
Population Healthy Nuclei (%) [7]: 47% and 59%
Population Hoechst High Intensity Objects (%) [7]: 12% and 16%
Population Membrane Permeable-Phenotype (%) [7]: 7%
Population Mitochondria Different-Phenotype (%) [7]: 6%
Population Mitotic Cells (%) [7]: 26%
Population Normal (%) [7]: 87% and 83%
Population Pyknosed Nuclei (%) [7]: 16% and 11%
Population Tubulin-Different-Phenotype (%) [7]: 2% and 1%
Total Cell Count [7]: 183 and 320
Population Apoptotic (%) [8]: 71% and 66%
Population Fragmented Nuclei (%) [8]: 56% and 42%
Population Healthy Nuclei (%) [8]: 31% and 49%
Population Hoechst High Intensity Objects (%) [8]: 28% and 21%
Population Mitochondria Different-Phenotype (%) [8]: 11% and 14%
Population Mitotic Cells (%) [8]: 28% and 33%
Population Normal (%) [8]: 71% and 78%
Population Pyknosed Nuclei (%) [8]: 12% and 8%
Population Tubulin-Different-Phenotype (%) [8]: 11%
Total Cell Count [8]: 81 and 91
